Data from ChEMBL document CHEMBL1138658, “Novel 2-aminotetralin and 3-aminochroman derivatives as selective serotonin 5-HT7 receptor agonists and antagonists” (J Med Chem, 2004).

Tests used:
[1] = target: T1, 5-hydroxytryptamine receptor 1A (Rattus norvegicus, UniProt P19327); experiment: Inhibition of [3H]8-OH-DPAT binding to rat 5-hydroxytryptamine 1A receptor
T1 sequence (P19327 whole entry): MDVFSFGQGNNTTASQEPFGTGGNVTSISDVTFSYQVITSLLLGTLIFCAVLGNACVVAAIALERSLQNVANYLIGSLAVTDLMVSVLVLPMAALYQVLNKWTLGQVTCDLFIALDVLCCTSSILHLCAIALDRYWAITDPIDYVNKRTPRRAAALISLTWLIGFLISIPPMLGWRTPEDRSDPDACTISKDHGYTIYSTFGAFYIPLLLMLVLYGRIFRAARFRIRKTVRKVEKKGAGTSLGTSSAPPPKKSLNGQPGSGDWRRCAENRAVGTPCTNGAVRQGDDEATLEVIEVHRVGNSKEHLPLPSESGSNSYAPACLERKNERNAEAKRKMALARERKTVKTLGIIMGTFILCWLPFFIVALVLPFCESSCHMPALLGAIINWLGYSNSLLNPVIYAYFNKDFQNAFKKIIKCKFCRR
Procedure, shortened: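 Radioligand [3H]-8-OH-DPAT; receptor source either CHO cells expressing human 5-HT1A or rat hippocampal cells.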

[2] = target: 5-hydroxytryptamine receptor 7 (Rattus norvegicus, UniProt P32305); experiment: Inhibition of [3H]-5-HT binding to rat 5-hydroxytryptamine 7 receptor
Procedure, shortened: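 Rat 5-HT7 receptor expressed in CHO or Sf9 cells; [3H]-5-HT radioligand displacement.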

[3] = target: 5-hydroxytryptamine receptor 7 (Rattus norvegicus) (UniProt P32305); experiment: Stimulation of cAMP production in CHO cells expressing rat 5-hydroxytryptamine 7 receptor; type: functional, cell-based
Procedure, shortened: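 cAMP production in CHO cells expressing rat 5-HT7 receptor. Efficacy is expressed as percent of the 5-HT-stimulated production.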

Rattus norvegicus = species: Rattus norvegicus; experiment: Inhibition of 3[H]8-OH--DPAT and [3H]5-HT binding to 5-hydroxytryptamine 1A receptor and 5-hydroxytryptamine 7 receptor in rat
Procedure, shortened: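 Displacement binding with [3H]-8-OH-DPAT at 5-HT1A in rat hippocampal cells, and with [3H]-5-HT at rat 5-HT7 expressed in CHO or Sf9 cells.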

[4] = target: 5-hydroxytryptamine receptor 7 (Rattus norvegicus) (UniProt P32305); experiment: Stimulation of cAMP production in CHO cells expressing rat 5-hydroxytryptamine 7 receptor; Antagonist; type: functional, cell-based; details: filed as antagonist
Procedure, shortened: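 Functional assay in CHO cells expressing rat 5-HT7 receptor, read as cAMP production. Efficacy is expressed as % of the cAMP production stimulated by 5-HT.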

[5] = target: D(2) dopamine receptor (Homo sapiens) (UniProt P14416); experiment: Inhibition of [3H]raclopride binding to Dopamine receptor D2A in human
D(2) dopamine receptor (Homo sapiens), sequence (P14416 whole entry, looked up): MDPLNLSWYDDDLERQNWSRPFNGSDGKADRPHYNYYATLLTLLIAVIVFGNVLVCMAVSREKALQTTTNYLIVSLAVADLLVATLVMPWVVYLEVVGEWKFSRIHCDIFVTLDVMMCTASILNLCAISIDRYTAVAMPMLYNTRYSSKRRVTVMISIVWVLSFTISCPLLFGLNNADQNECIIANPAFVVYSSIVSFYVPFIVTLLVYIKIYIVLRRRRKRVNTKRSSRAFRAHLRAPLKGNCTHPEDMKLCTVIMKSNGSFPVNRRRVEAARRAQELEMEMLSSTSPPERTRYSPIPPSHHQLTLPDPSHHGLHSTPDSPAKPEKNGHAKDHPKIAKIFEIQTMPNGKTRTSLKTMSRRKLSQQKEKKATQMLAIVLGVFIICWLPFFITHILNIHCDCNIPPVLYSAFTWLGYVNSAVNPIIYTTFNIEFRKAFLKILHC

5-hydroxytryptamine receptor 7, sequence (P32305 whole entry): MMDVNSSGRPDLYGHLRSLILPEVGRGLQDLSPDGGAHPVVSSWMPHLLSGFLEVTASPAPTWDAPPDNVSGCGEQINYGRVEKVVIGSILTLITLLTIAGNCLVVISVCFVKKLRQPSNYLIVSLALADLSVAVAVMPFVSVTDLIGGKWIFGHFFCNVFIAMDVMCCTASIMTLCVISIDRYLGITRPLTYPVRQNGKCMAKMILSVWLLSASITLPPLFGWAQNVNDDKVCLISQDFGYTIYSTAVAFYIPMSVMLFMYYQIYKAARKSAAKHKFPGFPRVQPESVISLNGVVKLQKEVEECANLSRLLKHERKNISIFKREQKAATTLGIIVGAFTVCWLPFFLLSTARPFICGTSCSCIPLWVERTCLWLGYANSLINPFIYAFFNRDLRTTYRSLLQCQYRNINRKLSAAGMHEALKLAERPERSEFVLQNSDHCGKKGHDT
5-hydroxytryptamine receptor 7 (Rattus norvegicus), sequence (P32305 whole entry): as above

SMILES	Ki [1]	Ki [2]	Efficacy [3]	Ratio (Rattus norvegicus)	Efficacy [4]	Ki [5]
CCCN(CCC)[C@H]1COc2c(cccc2-c2ccccc2)C1	1.23 nM	2.92 nM	100%	–	–	–
CCCN(CCC)[C@H]1CCc2c(cccc2-c2ccccc2OC)C1	11.7 nM	1.73 nM	100%	6.8	–	–
CCCN(CCC)[C@H]1CCc2c(cccc2-c2ccc(OC)cc2)C1	1.49 nM	12.4 nM	–	0.12	–	–
Cc1cccc(C#N)c1-c1cccc2c1-c1cccc3c1[C@@H](C2)N(C)CC3	142 nM	–	–	37	Antagonist	498 nM
CCCN(CCC)[C@H]1CCc2c(cccc2-c2ccccc2)C1	0.87 nM	3.38 nM	100%	0.26	–	–
COc1cccc(OC)c1-c1cccc2c1CC[C@H](N)C2	> 1000 nM	78.7 nM	–	> 12.7	–	–
O=C1c2ccccc2CCCN1CCN1CCC(n2c(O)nc3cc(F)ccc32)CC1	–	–	–	–	Antagonist	–
O=C1Nc2cccc3c2C1(CCCCN1CCc2sccc2C1)CCC3 (configuration not stated)	513 nM	6.46 nM	–	79	Antagonist	–
CCCN(CCC)[C@@H]1COc2c(cccc2-c2ccccc2OC)C1	680 nM	364 nM	–	1.9	–	2110 nM
COc1cccc(OC)c1-c1cccc2c1OC[C@H](N(C)C)C2	> 1000 nM	5.29 nM	28%	> 189	–	–
O=C1c2ccccc2CCCN1CCN1CCC(n2c(=O)[nH]c3cc(F)ccc32)CC1	479 nM	2.24 nM	–	–	–	–
CCCN(CCC)[C@H]1COc2c(cccc2-c2ccc(OC)cc2)C1	1.31 nM	12.6 nM	91%	–	–	–
O=S(=O)(c1ccc2c(c1)CC=C2)N1CCC[C@@H]1CCN1CCC(Oc2ccc(Cl)cc2)CC1	562 nM	1.99 nM	–	282	Antagonist	–
CCCN(CCC)[C@H]1COc2c(cccc2-c2c(OC)cccc2OC)C1	174 nM	6.44 nM	154%	27	–	–
CCCN(CCC)[C@H]1COc2c(cccc2-c2ccccc2OC)C1	10.3 nM	2.7 nM	100%	3.8	–	512 nM
